Converted amounts (≈) assume the structure as drawn. The source made the active and inactive calls. The rule behind the calls is not given here.
Assays:
[1] = Mutagenicity in Salmonella typhimurium TA98 assessed as increase in ratio of revertant colonies in presence of S9 liver fraction relative to control; format: toxicity, subcellular; details: salmonella enterica subsp. enterica serovar typhimurium
[2] = biological target: T1, Nuclear receptor subfamily 1 group I member 3 (Homo sapiens, UniProt Q14994); assay: Transactivation of CAR (unknown origin) assessed as upregulation of CYP2B6; format: ADME
T1 sequence (Q14994 whole entry): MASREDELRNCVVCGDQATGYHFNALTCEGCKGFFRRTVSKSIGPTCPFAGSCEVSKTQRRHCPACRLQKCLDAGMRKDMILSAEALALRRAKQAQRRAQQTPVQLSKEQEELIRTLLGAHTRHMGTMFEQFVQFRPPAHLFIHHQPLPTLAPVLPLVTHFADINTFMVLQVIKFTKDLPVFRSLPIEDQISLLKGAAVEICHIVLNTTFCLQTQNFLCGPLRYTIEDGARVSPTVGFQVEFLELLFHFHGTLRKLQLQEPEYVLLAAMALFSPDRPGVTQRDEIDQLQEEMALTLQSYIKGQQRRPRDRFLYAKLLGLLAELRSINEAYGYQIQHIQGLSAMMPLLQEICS
How it was run: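 Nuclear receptor reporter-gene induction assay, with reporters coupled to PXR, CAR or AhR. Compound was tested at 0.1–1, 3 and 8 μg/mL. Positive controls were rifampin for PXR, CITCO for CAR and 3-methylcholanthrene for AhR.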

[3] = system: Mycobacterium tuberculosis H37Rv; assay: Inhibition of MmpL3 in clinical isolates of drug sensitive Mycobacterium tuberculosis H37Rv after 7 to 14 days by alamar blue assay
[4] = system: Mycobacterium tuberculosis; assay: Antimycobacterial activity against Mycobacterium tuberculosis H37Rv grown on serum isolated from 10 mg/kg, po treated BALB/c mouse for 30 to 120 mins assessed as reduction in bacterial growth followed by bacterial addition incubated for 7 days by alamar blue reagent based serum inhibition titration assay; format: functional, organism-based
How it was run: (§1)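 Six-week-old female BALB/c mice (20 g) given one oral dose as suspension in 0.5% CMC in water; isoniazid 10 mg/kg as positive control, vehicle as negative. Serum collected at 30, 60 and 120 min, pooled from three mice per time point, 2-fold serially diluted. 10^4 CFU H37Rv added per well, 7 days at 37 °C. alamarBlue added for 16−18 h, fluorescence read at Ex544/Em590 and plotted against serum titration.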

[5] = Oral bioavailability in BALB/c mouse at 10 mg/kg administered for 30 to 120 mins followed by Mycobacterium tuberculosis H37Rv addition to compound treated serum incubated for 7 days by alamar blue reagent based serum inhibition titration assay; format: ADME, organism-based; details: in vivo; how it was run: as §1

**Q.** For `Nc1ccc2cc3ccccc3cc2c1` [2-AMINOANTHRACENE], which “fold change (FC)” value [1] is on record?
**A.** 173

**Q.** For `Clc1ccc(-c2nc3sccn3c2/C=N/OCc2ccc(Cl)c(Cl)c2)cc1`, which Activity [2] is on record?
**A.** Active

**Q.** With `NNC(=O)c1ccncc1` [ISONIAZID] as the compound, how does the MIC90 [3] read?
**A.** 0.29 µM (≈ 0.0398 µg/mL)

**Q.** And the Activity [4]?
**A.** Active

**Q.** What about the Drug uptake [5] of the same compound?
**A.** Active

From ChEMBL document CHEMBL4477209, “Indole-2-carboxamide-based MmpL3 Inhibitors Show Exceptional Antitubercular Activity in an Animal Model of Tuberculosis Infection” (J Med Chem, 2016)
